Measured values from different studies.
Each line is one published result; the experiments were not run side by side.
FGFR3: Fibroblast growth factor receptor 3 (FGFR3, Homo sapiens, UniProt P22607)
FGFR3 G697C: Fibroblast growth factor receptor 3 (FGFR3, Homo sapiens, UniProt P22607, G697C)

CN(c1nccc(-c2cnn3ncccc23)n1)C1CC1
remaining binding (FGFR3; binding; 1 µM): 98%

FC(F)(F)Oc1cccc(-c2cnc3ccc(-c4ccncc4)nn23)c1
remaining binding (FGFR3; cell-free assay, competition with immobilised ligand; 5 µM): 86%

CN(C)c1nccc(-c2cnn3ncccc23)n1
remaining binding (FGFR3 G697C; binding; 1 µM): 65%

CCC(=O)N[C@H]1CC[C@@H](C(=O)N(C)c2ccc(-c3nc4ccccc4o3)cc2)C1
remaining binding (FGFR3; cell-free assay, competition with immobilised ligand; 1 µM): 98%

C[C@@H]1CN(c2ccc3ncc(-c4ccc5[nH]nc(C6CC6)c5c4)n3n2)C[C@H](C)O1
remaining binding (FGFR3; binding, competition with immobilised ligand; 50 nM): 100%

N[C@@H]1CCN(c2nccc(-c3cnn4ncccc34)n2)C1
remaining binding (FGFR3 G697C; binding; 1 µM): 100%

CC(=O)N1CCC(c2ccc(C(=O)NC(=N)N)cc2C(F)(F)F)CC1
remaining binding (FGFR3 G697C; cell-free assay, competition with immobilised ligand; 1 µM): 98%

C=CC(=O)N1CCC(C(=O)NCC(=O)N2CCN(c3nc(-c4cnc(N)nc4C(F)F)nc(N4CCOCC4)n3)CC2)CC1
remaining binding (FGFR3; binding, competition with immobilised ligand; 1 µM): 96%

COc1ccc2c(c1)O[C@@H](c1ccc(OC)c(OC)c1)C[C@H]2NC(=O)C1(c2ccc3c(c2)OC(F)(F)O3)CC1
remaining binding (FGFR3; cell-free assay, competition with immobilised ligand; 1 µM): 89%

O=C(c1ccc(Nc2nccc(-c3cc4ccccc4s3)n2)cc1)N1CCC(N2CCCC2)CC1
remaining binding (FGFR3; binding, competition with immobilised ligand; 1 µM): 87%

COc1cc(-c2cn(C3CCc4c(F)cccc4N(CC(F)(F)F)C3=O)nn2)ccc1-n1cnc(C)c1 (stereo not drawn)
remaining binding (FGFR3; cell-free assay, competition with immobilised ligand; 1 µM): 100%

CNC(=O)[C@@H]1CC[C@@H](n2c(-c3ccc4cnccc4c3)nc3ccc(C(=O)NCc4cccc(C(N)=O)c4)cc32)C1
remaining binding (FGFR3 G697C; binding, competition with immobilised ligand; 1 µM): 93%

O=C(NCCCN1CCOCC1)c1ccc(Nc2ncc(Cl)c(-c3ccc(Cl)s3)n2)cc1
remaining binding (FGFR3; binding, competition with immobilised ligand; 1 µM): 41%

O=C(Nc1c[nH]nc1C(=O)NC1CCNCC1)c1cc(F)cc(F)c1
remaining binding (FGFR3 G697C; binding, competition with immobilised ligand; 1 µM): 100%

CCCCN(CCCC)C(=O)CN1C[C@H](c2cc(OC)c3c(c2)OCO3)[C@@H](C(=O)O)[C@@H]1CC(C)(C)CCC
remaining binding (FGFR3; cell-free assay, competition with immobilised ligand; 1 µM): 100%

F[C@@H]1CCN(c2nccc(-c3cnn4ncccc34)n2)C1
remaining binding (FGFR3 G697C; binding; 1 µM): 79%

O=C(NCCCN1CCOCC1)c1ccc(Nc2nccc(-c3cc4ccccc4s3)n2)cc1
remaining binding (FGFR3; binding, competition with immobilised ligand; 1 µM): 94%

COc1ccc2cc(OCC3(C(=O)O)CN(C(=O)c4ccc(F)cc4)C3)ccc2c1
remaining binding (FGFR3; cell-free assay, competition with immobilised ligand; 1 µM): 100%

CN(C)c1nccc(-c2cnc3ncccn23)n1
remaining binding (FGFR3 G697C; binding; 1 µM): 99%

COc1ncc2cc3ccccc3nc2c1C#N
remaining binding (FGFR3 G697C; cell-free assay, competition with immobilised ligand; 5 µM): 96%

CC1CCCN1c1nccc(-c2cnn3ncccc23)n1 (stereo not drawn)
remaining binding (FGFR3 G697C; binding; 1 µM): 86%

CCN1CCN(Cc2ccc(C(=O)Nc3ccc(C)c(Oc4ccc5c(c4)CC(=O)N5)c3)cc2C(F)(F)F)CC1
remaining binding (FGFR3; binding, competition with immobilised ligand; 1 µM): 100%

C[C@H]1CCN(c2nccc(-c3cnn4ncccc34)n2)C1
remaining binding (FGFR3; binding; 1 µM): 100%

CS(=O)(=O)c1cc(C2(NC(=O)c3cncc4c3cnn4-c3ccc(F)cc3)CC2)ccn1
remaining binding (FGFR3; cell-free assay, competition with immobilised ligand; 1 µM): 100%
